High-throughput results as filed in PubChem.
M1 antagonist = antagonists of rat M1 muscarinic receptor; Muscarinic acetylcholine receptor M1 (Rattus norvegicus), P08482; CHO-M1 cells, Fluo-4 calcium, ACh EC80 antagonist mode; active compounds read low; B-score at 10 µM; actives 3.4% (n = 64,000); AID 628, 2007;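 active = calcium fluorescence response, raw or row-and-column corrected B-score, differing from the plate sample mean either way at a set confidence level, mostly lower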
M1 ag = M1 muscarinic receptor agonists, primary screen, CHO-M1 cells, Fluo-4 calcium, agonist mode. Muscarinic acetylcholine receptor M1. B-score at 10 µM. actives 3% (n = 64,000). Fluo-4 calcium fluorescence; active compounds read high;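 active = fluorescence rise, raw or as B-score row- and column-corrected plate score, outside the 99.7% band of its plate's samples, either direction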
SF-1 act = activators of human SF-1, primary screen, cell-based, CHO-K1, Gal4-SF-1 LBD, luciferase luminescence. Steroidogenic factor 1 (Homo sapiens), Q13285. CHO-K1 Gal4-SF-1 LBD luciferase reporter; % increase over DMSO SF-1-specific signal. activation, % at 10 µM. actives 1.9% (n = 65,000). AID 522, 2006;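 active = activation above the mean activation of all tested compounds plus 3 SD, cut at about 50% in these data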
Target sequence (Q13285 whole entry, looked up, the tested form may be a part): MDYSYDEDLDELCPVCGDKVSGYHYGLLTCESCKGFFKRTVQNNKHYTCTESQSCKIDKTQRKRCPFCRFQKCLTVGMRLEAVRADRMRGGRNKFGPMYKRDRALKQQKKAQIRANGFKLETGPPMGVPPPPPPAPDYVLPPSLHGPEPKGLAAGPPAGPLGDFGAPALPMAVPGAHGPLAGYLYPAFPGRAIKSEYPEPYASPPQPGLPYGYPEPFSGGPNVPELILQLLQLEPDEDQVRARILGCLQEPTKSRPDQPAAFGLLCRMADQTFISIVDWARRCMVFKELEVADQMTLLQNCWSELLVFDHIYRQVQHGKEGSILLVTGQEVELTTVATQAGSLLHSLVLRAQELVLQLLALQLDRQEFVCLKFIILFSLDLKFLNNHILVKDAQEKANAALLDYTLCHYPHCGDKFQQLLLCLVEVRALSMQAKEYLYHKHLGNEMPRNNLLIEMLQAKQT
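Material: CHO-K1 cells with Gal4–hSF-1 LBD chimera plus Gal4-driven luciferase / Input: 4,000 CHO-K1 cells per well / Incubation: compound exposure 20 h at 37 °C / Signal: luminescence read 15 min after SteadyLite luciferase reagent, after room-temperature equilibration / Read-out: percent activation versus DMSO / Benchmarks: DMSO negative control and −SF1 background wells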
mHtt clearance = clearance of mutant huntingtin inclusions, primary screen, imaging, HeLa Exon1htt(103Q)mCFP, confocal imaging; aggregate imaging; zero = plate's median compound well; inhibition, % at 1.5 µM; actives 0.42% (n = 47,000); AID 853, 2007;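 active = inhibition of aggregate fluorescence above about 70%, also judged a hit by eye on the cell image, limit read from the data, passing the limit was not always enough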;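 also: cells exposed to compound for three days before fixation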
RORa activator = activators of orphan receptor RORA, primary screen, cell-based, luminescence; Nuclear receptor ROR-alpha (Homo sapiens), P35398; activation, % at 10 µM; CHO-K1 Gal4-RORA LBD luciferase reporter; percent increase over mock-subtracted basal signal; actives 1.5% (n = 65,000);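 active = activation above the mean of all tested compounds plus 3 SD, cut at about 49% in these data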
D1 mod = D1 CRE-luciferase signal change, two-sided – cell-based, HEK293 D1, dopamine EC30, D1 allosteric modulator project, primary screen; D(1A) dopamine receptor (Homo sapiens), P21728; actives 5.9% (n = 58,000); dopamine EC30 potentiation; actives deviate in either direction; B-score at 10 µM;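 active = luminescence count or its row- and column-corrected plate score outside the 99.7% band of the plate's sample wells, on either side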
Numbers stand for hits. The list is not random: actives were taken first. Their share in the collection is about 11%.

How did O=S(=O)(NCCSc1nnc(-c2ccco2)n1-c1ccccc1)c1ccccc1 do in these assays?
M1 antagonist: inactive; M1 ag: inactive; SF-1 act: inactive; mHtt clearance: inactive; RORa activator: inactive; D1 mod: 10.5

Results for COc1cccc(-c2cc(C(=O)Nc3ccccc3SC)no2)c1 ?
M1 antagonist: inactive; M1 ag: inactive; SF-1 act: inactive; mHtt clearance: inactive; RORa activator: 66.1; D1 mod: inactive

What do the screens show for `O=C(Nc1ccc(-c2cn3ccsc3n2)cc1)C1CC1`?
M1 antagonist: inactive; M1 ag: inactive; SF-1 act: 61.3; mHtt clearance: inactive; RORa activator: inactive; D1 mod: inactive

What do the screens show for `O=C(CSc1nnc(-c2ccco2)n1-c1ccccc1)N1CCOCC1`?
M1 antagonist: inactive; M1 ag: inactive; SF-1 act: inactive; RORa activator: inactive; D1 mod: inactive

How did O=C(Nc1ccncc1)C1CCCN(S(=O)(=O)c2cccc3cccnc23)C1 (centres undefined) do in these assays?
M1 antagonist: inactive; M1 ag: inactive; SF-1 act: inactive; mHtt clearance: inactive; RORa activator: 56.6; D1 mod: inactive

What do the screens show for `COc1ccc(-c2nc3cc(NC(=O)Cc4ccc(OC)c(OC)c4)ccc3o2)cc1`?
M1 antagonist: inactive; M1 ag: inactive; SF-1 act: inactive; RORa activator: inactive; D1 mod: -3.93

What do the screens show for `O=C(Cn1c(=O)n(-c2ccccc2)c(=O)n1CC(=O)N1CCCCC1)N1CCCCC1`?
M1 antagonist: inactive; M1 ag: inactive; SF-1 act: inactive; mHtt clearance: inactive; RORa activator: inactive; D1 mod: inactive

How did O=c1nc(-c2ccccc2)c2ccccc2[nH]1 do in these assays?
M1 antagonist: inactive; M1 ag: inactive; SF-1 act: inactive; mHtt clearance: inactive; RORa activator: inactive; D1 mod: inactive

Results for COc1ccc2c(c1)CCc1c(C(=O)N3CC4(C)CC3CC(C)(C)C4)noc1-2 (centres undefined) ?
M1 antagonist: inactive; M1 ag: 26.7; SF-1 act: inactive; mHtt clearance: inactive; RORa activator: inactive; D1 mod: inactive

What do the screens show for `COC(=O)c1cc2c(=O)n3ccccc3nc2n(C)c1=N`?
M1 antagonist: inactive; M1 ag: inactive; SF-1 act: inactive; RORa activator: inactive; D1 mod: inactive

How did CCOC(=O)CSc1nnc(C)n1N do in these assays?
M1 antagonist: inactive; M1 ag: inactive; SF-1 act: inactive; mHtt clearance: inactive; RORa activator: inactive; D1 mod: inactive

What do the screens show for `CCCCn1c(SCC(=O)N2CCCc3ccccc32)nc2c1c(=O)n(C)c(=O)n2C`?
M1 antagonist: inactive; M1 ag: 9.69; SF-1 act: inactive; RORa activator: inactive; D1 mod: inactive

Results for COc1ccc(S(=O)(=O)Nc2cc(C)on2)cc1OC ?
M1 antagonist: inactive; M1 ag: inactive; SF-1 act: inactive; mHtt clearance: inactive; RORa activator: inactive; D1 mod: -2.8

Results for COC(=O)CCn1nnc(-c2cccs2)n1 ?
M1 antagonist: 1.67; M1 ag: inactive; SF-1 act: inactive; mHtt clearance: inactive; RORa activator: inactive; D1 mod: inactive

How did CCC1(C)N(O)C(C)(C)C(c2ccc(F)cc2)=[N+]1[O-] (centres undefined) do in these assays?
mHtt clearance: inactive

Results for O=C(Nc1ccc2c(c1)OCO2)c1cccc(Cl)c1 ?
M1 antagonist: inactive; M1 ag: inactive; SF-1 act: 67.0; mHtt clearance: inactive; RORa activator: inactive; D1 mod: inactive

What do the screens show for `COCCNC(=O)c1cc(-c2cccc(OC)c2)on1`?
M1 antagonist: inactive; M1 ag: inactive; SF-1 act: inactive; mHtt clearance: inactive; RORa activator: inactive; D1 mod: inactive

How did COc1ccccc1-c1cc(C(=O)NCCc2ccccc2)no1 do in these assays?
mHtt clearance: 79

How did CCN1CCn2c3c(c4cc(Cl)ccc42)CCCC31 (centres undefined) do in these assays?
M1 antagonist: 1.8; M1 ag: inactive; SF-1 act: inactive; mHtt clearance: inactive; RORa activator: inactive; D1 mod: inactive

Results for CC(C)N(O)C(=O)NC(C)(C)C ?
M1 antagonist: inactive; M1 ag: inactive; SF-1 act: inactive; mHtt clearance: inactive; RORa activator: inactive; D1 mod: inactive

What do the screens show for `COc1ccc(OC)c(-n2c(C)nc3cc(C(=O)O)ccc32)c1`?
M1 antagonist: inactive; M1 ag: inactive; SF-1 act: inactive; mHtt clearance: 73.5; RORa activator: inactive; D1 mod: inactive

Results for Cc1cc(Oc2ccc(-c3ccccc3)cc2)nc(N2CCOCC2)n1 ?
M1 antagonist: inactive; M1 ag: inactive; SF-1 act: inactive; mHtt clearance: inactive; RORa activator: inactive; D1 mod: inactive

What do the screens show for `COc1ccc(C2=NOC(CN3C(=O)c4ccccc4S3(=O)=O)C2)cc1` (centres undefined)?
M1 antagonist: inactive; M1 ag: inactive; SF-1 act: 67; mHtt clearance: inactive; RORa activator: inactive; D1 mod: inactive

How did Cc1ccc(C2CC(c3ccccc3OC(F)F)Nc3ncnn32)cc1 (centres undefined) do in these assays?
M1 antagonist: 1.3; M1 ag: inactive; SF-1 act: inactive; mHtt clearance: inactive; RORa activator: inactive; D1 mod: inactive

How did Cc1csc(=N)n1CC(=O)N1CCc2ccccc21 do in these assays?
M1 antagonist: inactive; M1 ag: inactive; SF-1 act: inactive; mHtt clearance: inactive; RORa activator: inactive; D1 mod: inactive

How did COc1cccc(-n2c(SCC(=O)OC(C)C)nnc2-c2cccnc2)c1 do in these assays?
M1 antagonist: 2.65; M1 ag: inactive; SF-1 act: inactive; mHtt clearance: inactive; RORa activator: inactive; D1 mod: inactive

What do the screens show for `CSCC[C@H](NC(=O)OC(C)(C)C)c1nnc(SCC(N)=O)o1`?
M1 antagonist: inactive; M1 ag: inactive; SF-1 act: inactive; RORa activator: inactive; D1 mod: -2.17

What do the screens show for `CC(C)c1ccc2oc(-c3ccc(NC(=O)c4ncn[nH]4)cc3)nc2c1`?
M1 antagonist: inactive; M1 ag: inactive; SF-1 act: 65.9; mHtt clearance: inactive; RORa activator: inactive; D1 mod: inactive

How did COc1cccc(OC)c1NC(=O)Cc1nn(C)c(=O)c2ccccc12 do in these assays?
M1 antagonist: inactive; M1 ag: inactive; SF-1 act: inactive; mHtt clearance: inactive; RORa activator: inactive; D1 mod: inactive

What do the screens show for `COCCn1c(SCc2nc3sc(C(=O)OC)c(C)c3c(=O)[nH]2)nc2ccccc21`?
M1 antagonist: inactive; M1 ag: inactive; SF-1 act: inactive; mHtt clearance: inactive; RORa activator: inactive; D1 mod: inactive

Results for CC1(C)Cc2c(C#N)c(N3CCN(C(=O)c4ccccc4)CC3)nc(-c3ccco3)c2CS1 ?
M1 antagonist: inactive; M1 ag: inactive; SF-1 act: inactive; mHtt clearance: inactive; RORa activator: inactive

How did Cn1c(C(=O)NCc2cccs2)cc2oc3ccccc3c21 do in these assays?
M1 antagonist: inactive; M1 ag: inactive; SF-1 act: 54.5; RORa activator: 59.6; D1 mod: inactive

How did C#CCOc1ccc(Br)cc1/C=N/O do in these assays?
mHtt clearance: inactive

Results for CN1CCN(Cc2c(C#N)c3ccccc3n2C)CC1 ?
SF-1 act: inactive; RORa activator: inactive; D1 mod: inactive
